Assays:
Adenosine deaminase = target: T1, Adenosine deaminase (Bos taurus, UniProt P56658); experiment: Inhibition of calf intestine adenosine deaminase
T1 sequence (P56658 whole entry): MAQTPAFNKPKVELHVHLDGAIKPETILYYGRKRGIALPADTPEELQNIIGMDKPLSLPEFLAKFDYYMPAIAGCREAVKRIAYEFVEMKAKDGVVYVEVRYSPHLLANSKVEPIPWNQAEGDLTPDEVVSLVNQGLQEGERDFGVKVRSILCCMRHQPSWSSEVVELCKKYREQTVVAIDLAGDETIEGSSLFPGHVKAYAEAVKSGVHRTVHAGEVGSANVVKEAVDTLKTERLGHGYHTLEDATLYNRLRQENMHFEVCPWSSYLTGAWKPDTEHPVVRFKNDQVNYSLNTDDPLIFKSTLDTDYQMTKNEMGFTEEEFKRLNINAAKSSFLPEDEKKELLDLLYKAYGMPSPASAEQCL
Summary of the method: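 Calf intestine ADA, 2 × 10-3 unit per assay, at 25 °C and pH 7.4. Adenosine hydrolysis to inosine followed as change in optical density per unit time at 265 nm. Seven adenosine concentrations from 30 to 60 µM were run at each inhibitor level of 5 or 15 µM. Ki derived from Lineweaver–Burk plots (1/V vs 1/S).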

MCF7 = experiment: Cytotoxicity against human MCF7 cells after 5 days by MTT assay; type: functional, cell-based; details: MCF7, 120 h
Summary of the method: (§1)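 Cells seeded at 2000/well in complete RPMI1640 and left to attach overnight at 37 °C in 5% CO2. Drug added from 20 mM DMSO stocks, final 0.0001–100 µM, eight replicates each. Exposure was continuous for 5 days, then MTT added and formazan read at 550 nm. IC50 and IC100 taken against vehicle controls and day-0 growth. Three independent experiments.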

[1] = Cytotoxicity against human MCF10A cells after 5 days by MTT assay; type: cell-based; details: MCF-10A, 120 h; summary of the method: as §1

Ki (Adenosine deaminase) [µM]	Structure (SMILES)	IC50 (MCF7) [µM]	IC50 [1] [µM]
26.5	N/N=C(\N)c1c(C(=O)NN)ncn1[C@@H]1O[C@H](CO)[C@@H](O)[C@H]1O		
12.1	Nc1n[nH]c(=O)c2c1ncn2[C@H]1C[C@H](O)[C@@H](CO)O1	> 100	> 100
52	Nc1n[nH]c(=O)c2ncn([C@H]3C[C@H](O)[C@@H](CO)O3)c12	97.5	> 100
51.4	Nc1n[nH]c(=O)c2ncn([C@@H]3O[C@H](CO)[C@@H](O)[C@H]3O)c12	23.5	82.5
10.6	Nc1n[nH]c(=O)c2c1ncn2[C@@H]1O[C@H](CO)[C@@H](O)[C@H]1O	27.5	82.5

From ChEMBL document CHEMBL1140722, “Inhibition of adenosine deaminase by analogues of adenosine and inosine, incorporating a common heterocyclic base, 4(7)-amino-6(5)H-imidazo[4,5-d]pyridazin-7(4)one” (J Med Chem, 2008)
